The record followed here is ChEMBL document CHEMBL1144659, “Structure-activity study of 2,3-benzodiazepin-4-ones noncompetitive AMPAR antagonists: identification of the 1-(4-amino-3-methylphenyl)-3,5-dihydro-7,8-ethylenedioxy-4H-2,3-benzodiazepin-4-one as neuroprotective agent” (Bioorg Med Chem, 2008).

The test system of one experiment is Neuron. Kind of experiment: Inhibition of kainate-induced C57BL/6N mouse hippocampal neurons excitotoxicity after 48 hrs by MTT assay. It counts as functional, tissue-based. The settings on record: Hippocampus. A digest of the protocol: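 E13 C57BL/6N mouse hippocampal cultures were given 30 µM kainate with the test compound at graded concentrations, in medium without glutamate. Exposure was 48 h at 37 °C. Viability was measured by MTT conversion (absorbance 570 nm), relative to untreated cells. IC50 values are representative of three independent experiments.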
Background: Tetrazolium assays rely on reduction of a dye to a coloured formazan, in cell work by metabolically active cells.

Experiment [1] is described as follows: Antagonist activity at AMPA receptor in rat […] granule cells assessed as inhibition of kainate-induced calcium uptake after 30 mins. It counts as functional, cell-based. To be noted: 0.5 h. A digest of the protocol:
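Primary rat cerebellar granule neurons, preincubated 30 min with compounds in BSS (pH 7.3), then exposed at room temperature to 100 µM kainate in BSS with 10 µM glycine, 0.5 mM dithiothreitol and 45Ca2+ for 10 min. Washed with ice-cold BSS containing 5 mM EGTA, lysed in 0.6% Triton X-100, radioactivity counted. IC50 representative of three experiments.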

Experiment [2] in a line: Displacement of [3H]CP-526427 from AMPA receptor in Sprague-Dawley rat fore brain by radioligand binding assay. A digest of the protocol:
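Adult male Sprague-Dawley forebrain membranes at 0.5 mg protein/mL in 50 mM Tris·HCl pH 7.4. Compounds at various concentrations with 3 nM [3H]CP-526,427, 20 min at 30 °C. Filtration onto glass fiber filters, scintillation counting. Nonspecific binding taken with 10 µM unlabeled CP-526,427 or CP-465,022. Positive control was CP-465,022.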
A general note: Loss of bound radioactivity is the signal in a displacement assay; it reports binding, not function.

Experiment [3] can be described thus: Excitotoxicity against C57BL/6N mouse hippocampal neurons after 48 hrs by MTT assay. It counts as tissue-based. To be noted: Neuron, Hippocampus. An outline of the steps: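 Primary hippocampal cultures from E13 C57BL/6N mouse embryos were grown on poly-L-lysine in Neurobasal/B27/BDNF medium. At 7 DIV they were exposed to kainate (5–500 µM) for 48 h at 37 °C, 5% CO2. Viability was read by MTT (4 h, absorbance 570 nm) as % of untreated cells. Five–six experiments, each in duplicate.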

A value given as a limit tells only on which side of the number the result lay.

One may read the IC50 as the concentration that gives 50% inhibition. In general, EC50 refers to the midpoint of the concentration-response curve.

Take `NS(=O)(=O)c1cccc2c1c([N+](=O)[O-])cc1nc(O)c(O)nc12` [NBQX]: the IC50 in the experiment on Neuron is 11.9 µM.

With `CCC1C(=O)NN=C(c2ccc(N)c(C)c2)c2cc3c(cc21)OCO3` (stereo not drawn), the IC50 is 4.34 µM in experiment [1] and 15.6 µM in experiment [2].

For `Cc1cc(C2=NNC(=O)Cc3cc4c(cc32)OCCO4)cc(C)c1N`, the IC50 in experiment [1] and in experiment [2] was > 100 µM throughout.

In the case of `Cc1cc(C2=NNC(=O)Cc3cc4c(cc32)OCO4)cc(C)c1N`, the IC50 in experiment [1] and in experiment [2] was > 100 µM in each case.

Take `CNC(=O)N1N=C(c2ccc(N)cc2)c2cc3c(cc2C[C@H]1C)OCO3`: the Activity result in the experiment with Neuron was “Dose-dependent effect”.

Take `CNC(=O)N1N=C(c2ccc(N)cc2)c2cc3c(cc2CC1=O)OCO3`: the values for the IC50 in experiment [1] and in experiment [2] were 11 µM and 12 µM, respectively.

Regarding `CC1=NN=C(c2ccc(N)cc2)c2cc3c(cc2C1)OCO3` [GYKI-52466], the IC50 came to 22 µM in experiment [1], 10.8 µM in the experiment on Neuron and 12.6 µM in experiment [2].

For `COc1cc(C2=NNC(=O)Cc3cc4c(cc32)OCO4)ccc1N`, the IC50 in experiment [1] was 31 µM; in experiment [2], > 100 µM.

As for `Nc1ccc(C2=NNC(=O)Cc3cc4c(cc32)OCCO4)cc1Cl`, the IC50 amounted to 2 µM in experiment [1] and 2.05 µM in experiment [2].

For the compound `CC1C(=O)NN=C(c2ccc(N)c(Cl)c2)c2cc3c(cc21)OCO3` (stereo not drawn), the half-maximal inhibitory concentration (IC50) in experiment [1] was found to be 7 µM; in experiment [2], 11.4 µM.

Turning to `CC1C(=O)NN=C(c2ccc(N)cc2)c2cc3c(cc21)OCO3` (stereo not drawn), the IC50 amounted to 12 µM in experiment [1] and 12.9 µM in experiment [2].

With `CC(=O)N1N=C(c2ccc(N)cc2)c2cc3c(cc2C[C@H]1C)OCO3`, the Activity result in the experiment on Neuron is “Dose-dependent effect”.

For `Cc1cc(C2=NNC(=O)Cc3cc4c(cc32)OCO4)ccc1N`, the IC50 in experiment [1] is 2.5 µM; in experiment [2], 6.3 µM.

In the case of `Cc1cc(C2=NNC(=O)C(C)c3cc4c(cc32)OCO4)ccc1N` (stereo not drawn), the IC50 in experiment [1] was determined as 18.8 µM; in experiment [2], 9.62 µM.

`Cc1cc(C2=NNC(=O)Cc3cc4c(cc32)OCCO4)ccc1N`: the results for the IC50 (in experiment [1]; in the experiment on Neuron; in experiment [2]) were 6.4 µM, 1.6 µM and 1.84 µM, respectively.

On to `C=C(C)[C@H]1CN[C@H](C(=O)O)[C@H]1CC(=O)O` [KAINIC ACID], for which the concentration for a half-maximal effect (EC50) in experiment [3] came to 17.3 µM.

Consider `CC1C(=O)NN=C(c2ccc(N)c(Cl)c2)c2cc3c(cc21)OCCO3` (stereo not drawn), for which the IC50 is 18 µM in experiment [1] and 21.6 µM in experiment [2].

On to `Cc1cc(C2=NNC(=O)C(C)c3cc4c(cc32)OCCO4)ccc1N` (stereo not drawn), for which the figures for the IC50 in experiment [1] and in experiment [2] were 1.23 µM and 4.5 µM, respectively.

On to `CNC(=O)N1N=C(c2ccc(N)cc2)c2cc3c(cc2CC1=O)OCCO3`, for which the IC50 in experiment [1] amounted to 5.4 µM; in experiment [2], 7.78 µM.

`Nc1ccc(C2=NNC(=O)Cc3cc4c(cc32)OCCO4)cc1`: the IC50 in experiment [1] was 2.9 µM; in experiment [2], 9 µM.

Turning to `CNC(=O)N1N=C(c2ccc(N)cc2)c2cc3c(cc2C(C)C1=O)OCO3` (stereo not drawn), the half-maximal inhibitory concentration (IC50) in experiment [1] came out at 15.8 µM; in experiment [2], 4.01 µM.

In experiment [2], `CC1C(=O)NN=C(c2ccc(N)cc2)c2cc3c(cc21)OCCO3` (stereo not drawn) showed an IC50 of 6.96 µM.

Take `CCC1C(=O)NN=C(c2ccc(N)cc2)c2cc3c(cc21)OCO3` (stereo not drawn): the values for the IC50 in experiment [1] and in experiment [2] were 17.1 µM and 8.37 µM, respectively.

Consider `Nc1ccc(C2=NNC(=O)C(Cc3ccccc3)c3cc4c(cc32)OCO4)cc1` (stereo not drawn), for which the IC50 in experiment [2] was > 100 µM.

In the case of `COc1cc(C2=NNC(=O)Cc3cc4c(cc32)OCCO4)ccc1N`, the IC50 was found to be 12 µM in experiment [1] and 81.1 µM in experiment [2].

Consider `Nc1ccc(C2=NNC(=O)Cc3cc4c(cc32)OCO4)cc1`, for which the figures for the IC50 in experiment [1] and in experiment [2] were 12 µM and 32 µM, respectively.
